Reference: ChEMBL document CHEMBL1122242, “Phenylenebis(oxy)bis[2,2-dimethylpentanoic acid]s: agents that elevate high-density lipoproteins” (1983)

Legend:
Assay type in all cases: functional
Rattus norvegicus [1] = assay: Hypolipidemic effects (low-density lipoprotein (LDL) cholesterol) in male rats; Compound was screening orally at 50 mg/Kg
How it was run: (§1)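 Male rats, 10 per group, fed 7 days on chow with 10% fat (5.5% added peanut oil), 1.5% cholesterol and 0.1% cholic acid. Oral gavage on days 4-7 in 4% acacia, usually 50 mg/kg daily. Fasted overnight, killed day 8, atrial blood into EDTA. Plasma cholesterol, TG and HDL cholesterol (after MnCl2/heparin precipitation) by Autoanalyzer. % change vs controls, Student's t test.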

Rattus norvegicus [2] = species: Rattus norvegicus; assay: Hypolipidemic effects(plasma TG) in male rats; how it was run: as §1
Rattus norvegicus [3] = species: Rattus norvegicus; assay: Hypolipidemic effects(liver weight) in male rats; how it was run: as §1
Rattus norvegicus [4] = assay: Hypolipidemic effects (high-density lipoprotein (HDL) cholesterol) in male rats; Compound was screening orally at 50 mg/Kg; how it was run: as §1
Rattus norvegicus [5] = species: Rattus norvegicus; assay: Hypolipidemic effects(plasma cholesterol) in male rats; how it was run: as §1

Compound	Change (Rattus norvegicus [1]) [%]	Change (Rattus norvegicus [2]) [%]	Change (Rattus norvegicus [3]) [%]	Change (Rattus norvegicus [4]) [%]	Change (Rattus norvegicus [5]) [%]
CC(C)(CO)CCCOc1ccc(OCCCC(C)(C)CO)c(-c2ccccc2)c1	-36	0	30	1105	37
COC(=O)C(C)(C)CCCOc1ccc(OCCCC(C)(C)C(=O)OC)c(-c2nnco2)c1	-33	0	11	31	-26
CC(C)(CCCOc1ccc(OCCCC(C)(C)C(=O)O)c(-c2ccc(Cl)cc2Cl)c1)C(=O)O	-54	-20	0	64	-45
COC(=O)C(C)(C)CCCOc1cc(C(C)(C)C)c(OCCCC(C)(C)C(=O)OC)cc1C(C)(C)C		-15	0	0	0
COC(=O)C(C)(C)CCCOc1ccc(C)c(OCCCC(C)(C)C(=O)OC)c1	-64	0	4	38	-55
COC(=O)C(C)(C)CCCCCOc1ccccc1OCCCCCC(C)(C)C(=O)OC	-19	140	11	276	0
COC(=O)C(C)(C)CCCOc1cc(OCCCC(C)(C)C(=O)OC)c(Cl)cc1Cl	0	0	0	0	0
COC(=O)C(C)(C)CCCOc1ccc(C=O)c(OCCCC(C)(C)C(=O)OC)c1	-30	0	11	79	-18
CC(C)(CCCOc1ccc(S(=O)(=O)CCCC(C)(C)C(=O)O)cc1)C(=O)O	-20	0	9	93	0
CC(C)(CCCOc1ccc(OCCCC(C)(C)C(=O)O)c(-c2ccccc2Cl)c1)C(=O)O	-38	38	23	480	0
COC(=O)C(C)(C)CCCOc1ccc(C(=O)c2ccc(OCCCC(C)(C)C(=O)OC)cc2)cc1	0	0	0	0	0
CC(C)(CCCOc1ccc(OCCCC(C)(C)C(=O)O)c([S+]([O-])c2ccccc2)c1)C(=O)O (configuration not stated)	-58	-21	16	599	-27
COC(=O)C(C)(C)CCCOc1cccc(OCCCC(C)(C)C(=O)OC)c1C		-15	33	385	-37
CC(C)(CCCOc1cccc(OCCCC(C)(C)C(=O)O)c1)C(=O)O		0	17	294	-52
CC(C)(CCCOc1ccc(-c2ccc(OCCCC(C)(C)C(=O)O)cc2)cc1)C(=O)O		0	15	138	-30
COC(=O)C(C)(C)CCCOc1ccccc1OCCCC(C)(C)C(=O)OC		-30	0	0	-40
CC(C)(CCCOc1ccc(Sc2ccc(OCCCC(C)(C)C(=O)O)cc2)cc1)C(=O)O		20	0	0	-35
COC(=O)C(C)(C)CCCOc1cc(C)cc(OCCCC(C)(C)C(=O)OC)c1		-53	18	262	-62
Cc1cc(OCCCC(C)(C)C(=O)O)c(C)c(C)c1OCCCC(C)(C)C(=O)O		42	21	165	-37
